Activity calls are given as the source filed them. The rule behind the calls is not given here.
Key:
[1] = test system: A-375; experiment: Cytotoxicity in human A375 cells assessed as reduction in cell viability incubated for 48 hrs by MTT assay; assay type: functional, cell-based
Summary of the method: (§1)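 MTT viability assay on A375 melanoma, A549 lung adenocarcinoma and WI-38 normal lung fibroblast cells after 24 and 48 h treatment. IC50 values are in µM, expressed as mean ± SD.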

[2] = test system: A-375; experiment: Cytotoxicity in human A375 cells assessed as reduction in cell viability incubated for 24 hrs by MTT assay; assay type: functional, cell-based; summary of the method: as §1
[3] = test system: A549; experiment: Cytotoxicity in human A549 cells assessed as reduction in cell viability incubated for 48 hrs by MTT assay; assay type: functional, cell-based; summary of the method: as §1
[4] = test system: A549; experiment: Cytotoxicity in human A549 cells assessed as reduction in cell viability incubated for 24 hrs by MTT assay; assay type: functional, cell-based; summary of the method: as §1
[5] = test system: WI-38; experiment: Cytotoxicity in human WI38 cells assessed as reduction in cell viability incubated for 48 hrs by MTT assay; assay type: cell-based; summary of the method: as §1
[6] = test system: WI-38; experiment: Cytotoxicity in human WI38 cells assessed as reduction in cell viability incubated for 24 hrs by MTT assay; assay type: cell-based; summary of the method: as §1
[7] = Antioxidant activity assessed as hydroxyl radical scavenging activity at 1 to 1000 ug/ml incubated for 1 hr; assay type: functional
[8] = Antioxidant activity assessed as DPPH radical scavenging activity at 1 to 1000 ug/ml incubated for 30 mins by spectrophotometry; assay type: functional
[9] = test system: A-375; experiment: Induction of GSH depletion in human A375 cells by fluorimetry; assay type: functional, cell-based
[10] = test system: A549; experiment: Induction of GSH depletion in human A549 cells by fluorimetry; assay type: functional, cell-based
[11] = Antioxidant activity at 1 to 1000 ug/ml incubated for 90 mins by FRAP assay; assay type: functional
[12] = Homo sapiens, A-375, 48 h, read-out: IC50
[13] = Homo sapiens, A-375, 24 h, read-out: IC50
[14] = Homo sapiens, A549, 48 h, read-out: IC50
[15] = Homo sapiens, A549, 24 h, read-out: IC50
[16] = Homo sapiens, WI-38, 48 h, read-out: IC50

Structure (SMILES)	IC50 [1, 12]	IC50 [2, 13]	IC50 [3, 14]	IC50 [4, 15]	IC50 ([5]; wi-38)	IC50 ([6]; wi-38)	IC50 [5, 16]	IC50 ([1]; a-375)	IC50 ([2]; a-375)	IC50 ([3]; a549)	IC50 ([4]; a549)	IC50 ([6]; Homo sapiens, WI-38, 24 h, read-out: IC50)	Activity [7]	Activity [8]	Activity [9]	Activity [10]	Activity [11]
COc1cc(C2Oc3cc(-c4cc(=O)c5c(O)cc(O)cc5o4)ccc3OC2c2cc(CN)on2)ccc1O (configuration not stated)	4.6 µM	7.5 µM	2.2 µM	5.2 µM	Non-Toxic	Non-Toxic	–	–	–	–	–	–	–	–	–	–	–
COc1cc(C2Oc3cc(-c4cc(=O)c5c(O)cc(O)cc5o4)ccc3OC2c2cc(C(=O)NS(=O)(=O)c3ccccc3)on2)ccc1O (configuration not stated)	3.5 µM	7.2 µM	6.3 µM	51 µM	Non-Toxic	Non-Toxic	–	–	–	–	–	–	–	–	–	–	–
COc1cc(C2Oc3cc(-c4cc(=O)c5c(O)cc(O)cc5o4)ccc3OC2c2cc(C(=O)NC3CCCCC3)on2)ccc1O (configuration not stated)	28.8 µM	66.8 µM	14.5 µM	80 µM	Non-Toxic	Non-Toxic	–	–	–	–	–	–	–	–	–	–	–
COc1cc(C2Oc3cc(-c4cc(=O)c5c(O)cc(O)cc5o4)ccc3OC2/C=C2/C(=O)ONC2C(F)(F)F)ccc1O (configuration not stated)	0.83 µM	2 µM	16.4 µM	2.1 µM	–	Non-Toxic	95 µM	–	–	–	–	–	–	–	–	–	–
COc1cc(C2Oc3cc(-c4cc(=O)c5c(O)cc(O)cc5o4)ccc3OC2/C=C2/C(=O)ONC2c2ccc(F)cc2)ccc1O (configuration not stated)	7.9 µM	13.7 µM	7.5 µM	1.4 µM	Non-Toxic	Non-Toxic	–	–	–	–	–	–	–	–	–	–	–
COc1cc(C2Oc3cc(-c4cc(=O)c5c(O)cc(O)cc5o4)ccc3OC2/C=C2/C(=O)ONC2C)ccc1O (configuration not stated)	–	–	–	–	Non-Toxic	Non-Toxic	–	Not Active	Not Active	Not Active	Not Active	–	–	–	–	–	–
COc1cc(C2Oc3cc(-c4cc(=O)c5c(O)cc(O)cc5o4)ccc3OC2/C=C2/C(=O)ONC2CCl)ccc1O (configuration not stated)	0.035 µM	0.04 µM	0.07 µM	0.095 µM	–	–	4.9 µM	–	–	–	–	5.5 µM	–	–	–	–	–
COc1cc(C2Oc3cc(-c4cc(=O)c5c(O)cc(O)cc5o4)ccc3OC2/C=C2/C(=O)ON(c3ccccc3)C2C)ccc1O (configuration not stated)	–	–	71.5 µM	83 µM	Non-Toxic	Non-Toxic	–	Not Active	Not Active	–	–	–	–	–	–	–	–
COc1cc(C2Oc3cc(-c4cc(=O)c5c(O)cc(O)cc5o4)ccc3OC2c2cc(CO)on2)ccc1O (configuration not stated)	74.9 µM	–	–	–	Non-Toxic	Non-Toxic	–	–	Not Active	Not Active	Not Active	–	–	–	–	–	–
COc1cc(C2Oc3cc(-c4cc(=O)c5c(O)cc(O)cc5o4)ccc3OC2CO)ccc1O (configuration not stated)	49.2 µM	71.6 µM	68 µM	88.6 µM	Non-Toxic	Non-Toxic	–	–	–	–	–	–	inactive	inactive	inactive	inactive	inactive
COc1cc(C2Oc3cc(-c4cc(=O)c5c(O)cc(O)cc5o4)ccc3OC2/C=C2/C(=O)ONC2c2ccccc2)ccc1O (configuration not stated)	15.6 µM	18.5 µM	10 µM	13.5 µM	Non-Toxic	Non-Toxic	–	–	–	–	–	–	–	–	–	–	–
COc1cc(C2Oc3cc(-c4cc(=O)c5c(O)cc(O)cc5o4)ccc3OC2c2cc(C(C)(C)O)on2)ccc1O (configuration not stated)	0.65 µM	1.43 µM	2.9 µM	4.8 µM	Non-Toxic	Non-Toxic	–	–	–	–	–	–	–	–	–	–	–
COc1cc(C2Oc3cc(-c4cc(=O)c5c(O)cc(O)cc5o4)ccc3OC2c2noc(C)c2CO)ccc1O (configuration not stated)	46.5 µM	68.7 µM	51 µM	68 µM	Non-Toxic	Non-Toxic	–	–	–	–	–	–	–	–	–	–	–
COc1cc(C2Oc3cc(-c4cc(=O)c5c(O)cc(O)cc5o4)ccc3OC2c2cc(-c3ccc(C)cc3)on2)ccc1O (configuration not stated)	–	–	77.4 µM	–	Non-Toxic	Non-Toxic	–	Not Active	Not Active	–	Not Active	–	–	–	–	–	–
COc1cc(C2Oc3cc(-c4cc(=O)c5c(O)cc(O)cc5o4)ccc3OC2C=O)ccc1O (configuration not stated)	43.8 µM	63 µM	87.8 µM	96 µM	Non-Toxic	Non-Toxic	–	–	–	–	–	–	–	–	–	–	–
COc1cc(C2Oc3cc(-c4cc(=O)c5c(O)cc(O)cc5o4)ccc3OC2/C=C2/C(=O)ON(C)C2C)ccc1O (configuration not stated)	2.4 µM	3.1 µM	3.8 µM	4.5 µM	–	Non-Toxic	68 µM	–	–	–	–	–	–	–	–	–	–
COc1cc(C2Oc3cc(-c4cc(=O)c5c(O)cc(O)cc5o4)ccc3OC2c2cc(C(=O)NS(=O)(=O)c3ccc(Cl)cc3)on2)ccc1O (configuration not stated)	4.2 µM	6.2 µM	6.6 µM	8.7 µM	–	Non-Toxic	54.6 µM	–	–	–	–	–	–	–	–	–	–
COc1cc(C2Oc3cc(-c4cc(=O)c5c(O)cc(O)cc5o4)ccc3OC2/C=C2/C(=O)ONC2c2ccc(C)cc2)ccc1O (configuration not stated)	6.7 µM	9.2 µM	9 µM	12.7 µM	Non-Toxic	Non-Toxic	–	–	–	–	–	–	–	–	–	–	–
COc1cc(C2Oc3cc(-c4cc(=O)c5c(O)cc(O)cc5o4)ccc3OC2c2cc(C(=O)Nc3ccc(C(F)(F)F)cc3)on2)ccc1O (configuration not stated)	0.95 µM	4 µM	0.76 µM	3.6 µM	Non-Toxic	Non-Toxic	–	–	–	–	–	–	–	–	–	–	–
COc1cc(C2Oc3cc(-c4cc(=O)c5c(O)cc(O)cc5o4)ccc3OC2/C=C2/C(=O)ONC2c2ccc(Cl)cc2)ccc1O (configuration not stated)	0.94 µM	1.2 µM	1.2 µM	2 µM	Non-Toxic	Non-Toxic	–	–	–	–	–	–	–	–	–	–	–
CCCC1NOC(=O)/C1=C/C1Oc2ccc(-c3cc(=O)c4c(O)cc(O)cc4o3)cc2OC1c1ccc(O)c(OC)c1 (configuration not stated)	60 µM	92.7 µM	–	–	Non-Toxic	Non-Toxic	–	–	–	Not Active	Not Active	–	–	–	–	–	–
COc1cc(C2Oc3cc(-c4cc(=O)c5c(O)cc(O)cc5o4)ccc3OC2c2cc(Cc3ccccc3)on2)ccc1O (configuration not stated)	0.9 µM	4.6 µM	3.9 µM	7 µM	Non-Toxic	Non-Toxic	–	–	–	–	–	–	–	–	–	–	–
